Assay [1] relates to TLX-5. The assay can be described thus: In vivo antitumor activity against the TLX5 lymphoma cell line in mouse species CBA/CA after intraperitoneal administration (inoculum cells-2x10E5,sc) at the dose of 20 mg/kg. The format is functional. The method, boiled down: (§1)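 CBA/CA mice were inoculated with 2 × 10^5 TLX5 lymphoma cells. Drug given intraperitoneally in 10% Me2SO in arachis oil, 5 mice per dose, and the experiment lasted 60 days. Survivors at 60 days were recorded. T/C % = mean death day of treated animals / mean death day of control animals.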

In assay [2] the test system is TLX-5. The assay can be described thus: In vivo antitumor activity against the TLX5 lymphoma cell line in mouse species CBA/CA after intraperitoneal administration (inoculum cells-2x10E5,sc) at the dose of 20 mg/kg on 5th day. The format is functional.
The test system of assay [3] is TLX-5. The assay can be described thus: (§2) In vivo antitumor activity against the TLX5 lymphoma cell line in mouse species CBA/CA after intraperitoneal administration (inoculum cells-2x10E5,sc) at the dose of 40 mg/kg. The format is functional. The procedure, abridged:
as §1

In assay [4] the test system is TLX-5. In words: In vivo antitumor activity against the TLX5 lymphoma cell line in mouse species CBA/CA after intraperitoneal administration (inoculum cells-2x10E5,sc) at the dose of 10 mg/kg on 5th day. The format is functional.
Assay [5] relates to L1210. The assay can be described thus: In vivo antitumor activity against the L1210 leukemia cell line in mouse species B6D2F1 after intraperitoneal administration (inoculum cells-10E5,ip) at the dose of 100 mg/kg on 7th day. The format is functional.
Assay [6] deals with L1210. In words: In vivo antitumor activity against the L1210 leukemia cell line in mouse species B6D2F1 after intraperitoneal administration (inoculum cells-10E5,ip) at the dose of 200 mg/kg on 7th day. The format is functional.
In assay [7] the test system is TLX-5. In words: In vivo antitumor activity against the TLX5 lymphoma cell line in mouse species CBA/CA after intraperitoneal administration (inoculum cells-2x10E5,sc) at the dose of 10 mg/kg. The format is functional.
Assay [8] relates to TLX-5. The assay can be described thus: (§3) In vivo antitumor activity against the TLX5 lymphoma cell line in mouse species CBA/CA after intraperitoneal administration (inoculum cells-2x10E5,sc) at the dose of 160 mg/kg. The format is functional. The procedure, abridged: as §1
Assay [9] deals with TLX-5. In words: (§4) In vivo antitumor activity against the TLX5 lymphoma cell line in mouse species CBA/CA after intraperitoneal administration (inoculum cells-2x10E5,sc) at the dose of 40 mg/kg on 5th day. Type of assay: functional.
In assay [10] the test system is L1210. In words: In vivo antitumor activity against the L1210 leukemia cell line in mouse species B6D2F1 after intraperitoneal administration (inoculum cells-10E5,ip) at the dose of 50 mg/kg. Type of assay: functional.
The test system of assay [11] is TLX-5. The assay can be described thus: In vivo antitumor activity against the TLX5 lymphoma cell line in mouse species CBA/CA after intraperitoneal administration (inoculum cells-2x10E5,sc) at the dose of 80 mg/kg on 5th day. The format is functional.
The subject of assay [12] is L1210. In words: In vivo antitumor activity against the L1210 leukemia cell line in mouse species B6D2F1 after intraperitoneal administration (inoculum cells-10E5,ip) at the dose of 200 mg/kg. The format is functional.
Assay [13] relates to TLX-5. The assay can be described thus: (§5) In vivo antitumor activity against the TLX5 lymphoma cell line in mouse species CBA/CA after intraperitoneal administration (inoculum cells-2x10E5,sc) at the dose of 160 mg/kg on 5th day. The format is functional.
Assay [14] relates to L1210. The assay can be described thus: In vivo antitumor activity against the L1210 leukemia cell line in mouse species B6D2F1 after intraperitoneal administration (inoculum cells-10E5,ip) at the dose of 50 mg/kg on 7th day. The format is functional.
In assay [15] the test system is L1210. The assay can be described thus: In vivo antitumor activity against the L1210 leukemia cell line in mouse species B6D2F1 after intraperitoneal administration (inoculum cells-10E5,ip) at the dose of 100 mg/kg. The format is functional.
The test system of assay [16] is TLX-5. The assay can be described thus: In vivo antitumor activity against the TLX5 lymphoma cell line in mouse species CBA/CA after intraperitoneal administration (inoculum cells-2x10E5,sc) at the dose of 80 mg/kg. Type of assay: functional. The procedure, abridged: as §1
Assay [17] has as its system TLX-5. In words: In vivo antitumor activity against the TLX5 lymphoma cell line in mouse species CBA/CA after intraperitoneal administration (inoculum cells-2x10E5,ip) at the dose of 320 mg/kg on 5th day. The format is functional.
Assay [18] deals with TLX-5. The assay can be described thus: In vivo antitumor activity against the TLX5 lymphoma cell line in mouse species CBA/CA after intraperitoneal administration (inoculum cells-2x10E5,ip) at the dose of 80 mg/kg on 5th day. The format is functional.
Assay [19] deals with TLX-5. In words: In vivo antitumor activity against the TLX5 lymphoma cell line in mouse species CBA/CA after intraperitoneal administration (inoculum cells-2x10E5,ip) at the dose of 80 mg/kg. The format is functional. The method, boiled down: as §1
The test system of assay [20] is TLX-5. The assay can be described thus: In vivo antitumor activity against the TLX5 lymphoma cell line in mouse species CBA/CA after intraperitoneal administration (inoculum cells-2x10E5,ip) at the dose of 160 mg/kg on 5th day. The format is functional.
Assay [21] relates to TLX-5. The assay can be described thus: In vivo antitumor activity against the TLX5 lymphoma cell line in mouse species CBA/CA after intraperitoneal administration (inoculum cells-2x10E5,sc) at the dose of 160 mg/kg.
The subject of assay [22] is TLX-5. The description is as §5. The format is functional. The method, boiled down:
as §1
This is another data set of the same source.

The subject of assay [23] is TLX-5. The assay can be described thus: In vivo antitumor activity against the TLX5 lymphoma cell line in mouse species CBA/CA after intraperitoneal administration (inoculum cells-2x10E5,sc) at the dose of 320 mg/kg. Type of assay: functional. The procedure, abridged:
as §1

The test system of assay [24] is L1210. The assay can be described thus: In vivo antitumor activity against the L1210 leukemia cell line in mouse species B6D2F1 after peroral administration (inoculum cells-10E5,ip) at the dose of 40 mg/kg on 8th day. Type of assay: functional. The settings on record: route oral. The method, boiled down: (§6)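 B6D2F1 mice were inoculated with 10^5 L1210 leukemia cells, ip or iv as the line states. Compound was given orally as a suspension in 1% (carboxymethyl)cellulose in water, dosed on day 1 or 3, over 28–39 days. T/C% = mean death day of treated/mean death day of controls. Survivors to the end were counted in groups of 7–8.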

In assay [25] the test system is L1210. The assay can be described thus: In vivo antitumor activity against the L1210 leukemia cell line in mouse species B6D2F1 after peroral administration (inoculum cells-10E5,ip)at the dose of 320 mg/kg on 7th day. Type of assay: functional. The settings on record: route oral. The procedure, abridged: as §6
For assay [26], the system named is TLX-5. In words: In vivo antitumor activity against the TLX5 lymphoma cell line in mouse species CBA/CA after intraperitoneal administration (inoculum cells-2x10E5,sc) at the dose of 320 mg/kg on 5th day. Type of assay: functional.
For assay [27], the system named is TLX-5. The description is as §3. Type of assay: functional. The procedure, abridged: (§7)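 CBA/CA mice were implanted sc with 2 × 10^5 TLX5 lymphoma cells. Compound was given ip on day 3 in 10% Me2SO in arachis oil, over 60 days, in groups of 5. T/C% = mean death day of treated/mean death day of controls. Survivors to day 60 were counted.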
This is another data set of the same source.

Assay [28] relates to L1210. In words: In vivo antitumor activity against the L1210 leukemia cell line in mouse species B6D2F1 after peroral administration (inoculum cells-10E5,ip) at the dose of 320 mg/kg. The format is functional. The settings on record: route oral.
The subject of assay [29] is L1210. The assay can be described thus: In vivo antitumor activity against the L1210 leukemia cell line in mouse species B6D2F1 after peroral administration (inoculum cells-10E5,ip at the dose of 160 mg/kg. The settings on record: route oral. Type of assay: functional.
For assay [30], the system named is L1210. The assay can be described thus: In vivo antitumor activity against the L1210 leukemia cell line in mouse species B6D2F1 after peroral administration (inoculum cells-10E5,ip) at the dose of 80 mg/kg on 8th day. The following applies: route oral. The format is functional. The method, boiled down:
as §6

In assay [31] the test system is L1210. In words: In vivo antitumor activity against the L1210 leukemia cell line in mouse species B6D2F1 after peroral administration (inoculum cells-10E5,ip) at the dose of 80 mg/kg. Type of assay: functional. The settings on record: route oral.
Assay [32] concerns L1210. In words: In vivo antitumor activity against the L1210 leukemia cell line in mouse species B6D2F1 after peroral administration (inoculum cells-10E5,ip) at the dose of 160 mg/kg on 8th day. The settings on record: route oral. Type of assay: functional. The procedure, abridged: as §6
The subject of assay [33] is L1210. In words: In vivo antitumor activity against the L1210 leukemia cell line in mouse species B6D2F1 after peroral administration (inoculum cells-10E5,ip) at the dose of 40 mg/kg. The format is functional. The settings on record: route oral.
In assay [34] the test system is L1210. The assay can be described thus: In vivo antitumor activity against the L1210 leukemia cell line in mouse species B6D2F1 after peroral administration (inoculum cells-10E5,iv) at the dose of 100 mg/kg. Type of assay: functional. The following applies: route oral.
The subject of assay [35] is TLX-5. Described as §4. Type of assay: functional. The procedure, abridged: as §1
This is another data set of the same source.

Assay [36] relates to L1210. The assay can be described thus: In vivo antitumor activity against the L1210 leukemia cell line in mouse species B6D2F1 after peroral administration (inoculum cells-10E5,iv) at the dose of 200 mg/kg on 7th day. The settings on record: route oral. The format is functional. The method, boiled down: as §6
The subject of assay [37] is TLX-5. The assay is described as §2. Type of assay: functional. The procedure, abridged:
as §7
This is another data set of the same source.

In assay [38] the test system is L1210. The assay can be described thus: In vivo antitumor activity against the L1210 leukemia cell line in mouse species B6D2F1 after peroral administration (inoculum cells-10E5,iv) at the dose of 100 mg/kg on 7th day. Type of assay: functional. The settings on record: route oral. The method, boiled down:
as §6

Assay [39] has as its system L1210. The assay can be described thus: In vivo antitumor activity against the L1210 leukemia cell line in mouse species B6D2F1 after peroral administration (inoculum cells-10E5,iv) at the dose of 50 mg/kg. The settings on record: route oral. Type of assay: functional.
The test system of assay [40] is L1210. The assay can be described thus: In vivo antitumor activity against the L1210 leukemia cell line in mouse species B6D2F1 after peroral administration (inoculum cells-10E5,iv) at the dose of 50 mg/kg on 7th day. The format is functional. The following applies: route oral. The method, boiled down: as §6
The subject of assay [41] is L1210. The assay can be described thus: In vivo antitumor activity against the L1210 leukemia cell line in mouse species B6D2F1 after peroral administration (inoculum cells-10E5,iv) at the dose of 200 mg/kg. The settings on record: route oral. Type of assay: functional.

4 compounds from ChEMBL document CHEMBL1125112, “Antitumor imidazotetrazines. 20. Preparation of the 8-acid derivative of mitozolomide and its utility in the preparation of active antitumor agents” (1990) can be followed below.

A value given as a limit tells only on which side of the number the result lay.

A word on the T/C: it is the ratio of treated to control. For the compound `CCOC(=O)c1ncn2c(=O)n(CCCl)nnc12`, the T/C in [1] is 98%; in [3], 104%; in assay [7] it was 89%; in assay [8], 113%; in assay [10], 113%; in assay [12], 137%. In addition, the T/C in [15] worked out at 120%; in [16], 91%. In addition, the Survivors in assay [2], in assay [4], in [5], in [6], in assay [9] and in assay [11] was 0 each time. Further, the Survivors in [13] and in [14] was 0 in each case.

For the compound `O=C(NNc1ccccc1)c1ncn2c(=O)n(CCCl)nnc12`, the Survivors in assay [17], in assay [18] and in [20] was 0 throughout. Also, the T/C in [19] is given as 107%; in assay [21] it was 169%.

Take `O=C(O)c1ncn2c(=O)n(CCCl)nnc12`: the T/C was 108% in [22]; 102% in assay [1]; 223% in [23]; 103% in [3]; 106% in assay [28]; 107% in assay [29]. For the same compound, the T/C amounted to 101% in assay [31], 102% in assay [33] and 106% in [16]. Also, the Survivors in assay [2], in assay [24], in assay [25], in assay [26], in assay [27] and in assay [9] was 0 throughout. Further, the Survivors in [11], in [30] and in assay [32] was 0 each time.

Consider `CONC(=O)c1ncn2c(=O)n(CCCl)nnc12`, for which the T/C in [1] is recorded as 103%; in assay [34], 179%; in assay [35] it was 116%; in assay [8] it was >325%; in assay [39], 117%; in assay [41] it was 205%. In addition, the T/C in assay [16] was 185%. The Survivors in assay [2], in assay [36], in assay [37], in assay [26], in [11] and in [38] was 0 throughout. Moreover, the figures for the Survivors in assay [13] and in assay [40] were 3 and 0, respectively.
